SUMO Mot1 rescue – SUMOylation pathway inhibition by Mot1-301 growth rescue. S. cerevisiae Mot1-301 growth rescue, ATP luminescence, 38.5C; percent above DMSO median, 100 means doubled. 320,000 tested, 1% active. AID 2716. growth rescue, % at 18.8 µM;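 active = every valid replicate shows activation above 250% relative to neutral control wells; inactive = the rest, any valid replicate at or below 250%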;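 note: OY570 slx delta 5 strain wells were the positive control but not used for scaling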
VIM-2 inhibitor – inhibitors of Pseudomonas aeruginosa VIM-2 metallo-beta-lactamase; purified VIM-2, nitrocefin hydrolysis, epi-absorbance fluorescence; inhibition, % at 5.6 µM; 290,000 tested, 0.89% active; AID 1527;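 active = inhibition above the mean of all tested compounds plus 3 SD, cutoff set per screening run, cut at about 7.5% in these data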;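 note: red hydrolysis product quenches plate fluorescence so inhibitors raise well fluorescence; 0% = enzyme with DMSO and 100% = DMSO without enzyme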
PolyA inh – yeast polyadenylation inhibition; S. cerevisiae SKY197-pL101 polyadenylation reporter, beta-gal luminescence; efflux-impaired pdr1/pdr3 knockout yeast; score 100 = 6 SD above DMSO; 300,000 tested, 0.02% active; activity score, % at 12 µM; AID 1875;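 active = lowest replicate activity score at least 50, where 100 means six control SD above control mean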;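 note: yeast exposed to compound for 9 h at 30 °C; higher score means more reporter readthrough which indicates perturbed polyadenylation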
IMP-1 inh – blocks Pseudomonas aeruginosa IMP-1 metallo-beta-lactamase | purified IMP-1, nitrocefin hydrolysis, epi-absorbance fluorescence | inhibition, % at 5.6 µM | 290,000 tested, 0.45% active | AID 1556;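 active = inhibition above the mean plus 3 SD of all compounds in the same screening run, cut at about 4.5% in these data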;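 note: 0% = IMP-1 with DMSO and 100% = DMSO wells lacking enzyme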
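system = purified recombinant IMP-1 beta-lactamase | amount = 0.2 nM IMP-1, as dispensed | medium = HEPES buffer pH 7.1 with ZnSO4 and Brij 35 | times = 25 °C, 15 min preincubation, 25 min reaction | detection = plate fluorescence quenching by hydrolysis product, ex 480/em 530 nm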
NALP1 inh – blocks the NALP1 inflammasome reconstituted in yeast; S. cerevisiae NALP1/ASC/caspase-1 growth, X-gal OD620, 72 h; inhibition, % at 10 µM; 280,000 tested, 0.61% active; in the data active = inhibition mostly above about 24%, no sharp cut-off; inactive = mostly below about 32%
NLRP3 yeast inh – NALP3 inhibition in yeast. inhibition, % at 10 µM. 330,000 tested, 0.39% active. Yeast reconstituted NLRP3/ASC/caspase-1, beta-gal luminescence, 24 h;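 active = inhibition of 50% or more; inactive = inhibition below 50%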;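 note: plate controls were induced DMSO wells for no effect and uninduced yeast grown without galactose for full effect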
Mot1 SUMO dose – yeast SUMO pathway inhibition in dose response. shares compounds with SUMO Mot1 rescue. S. cerevisiae Mot1-301 galactose growth, ATP luminescence, 24 h; -100 = growth of slx-deleted rescue strain. growth activity, percent, % at 42 µM. 2,300 tested, under 10 active. AID 493004;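 active = Signal drops as the depositor expects, and the fitted half-maximal dose is no more than ten times the top valid tested dose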;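 note: more negative values mean stronger growth rescue toward the control strain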
Starred values were filed as active, the others as inactive; i = inactive; x = no result given; + = active, no number. This is a sample that favours compounds with a hit; in the whole collection about 2.9% have one here.

SMILES	SUMO Mot1 rescue	VIM-2 inhibitor	PolyA inh	IMP-1 inh	NALP1 inh	NLRP3 yeast inh	Mot1 SUMO dose
COc1cc(NC(=O)NS(=O)(=O)c2ccc(C)cc2)cc(OC)c1	3.1	-2.0	6.0	-3.1	32.3	2.5	x
O=S(=O)(c1ccc(S(=O)(=O)N2CCCC2)cc1)N1CCCCC1	682.6*	1.8	0.3	-0.6	10.6	10.1	-0.2
Cc1nc2sc(C(c3ccccc3)N3CCC(O)CC3)c(O)n2n1 (stereo unspecified)	+	-1.3	-1.0	-2.7	-6.7	11.6	0.8
O=C(c1cc(-c2ccc(Br)cc2)n[nH]1)N1CCN(C(=O)c2ccccc2Br)CC1	-8.2	-2.9	-7.8	-4.0	11.9	6.9	x
O=C(O)CN(c1ccccn1)S(=O)(=O)c1ccc(Cl)cc1	589.2*	-3.3	4.9	-1.6	13.2	5.7	0.4
Cc1[nH]c(C)c(S(=O)(=O)NCC(C)c2ccccc2)c1C(=O)N1CCCCC1 (stereo unspecified)	496.6*	-1.7	13.6	0.6	18.9	24.7	0.3
COc1ccc(S(=O)(=O)NCC(=O)N(CC(=O)NCC2CCCO2)c2ccccc2C)cc1 (stereo unspecified)	920.9*	-2.3	-22.8	-1.6	12.7	21.5	0.9
CN(CC(=O)Nc1cccc(F)c1)C(=O)c1cc(S(=O)(=O)N2CCN(c3ccccc3)CC2)ccc1Cl	-4.4	x	x	x	x	15.1	x
Cc1cccc(C)c1OCc1cc(C(=O)N(Cc2nccn2C)C(C)C)no1	14.6	-1.1	-2.5	-2.6	13.6	12.4	x
COC(=O)CN(C(=S)Nc1ccc(F)cc1)C1CC(=O)N(c2ccccc2)C1=O (stereo unspecified)	652.7*	-3.5	-9.7	-1.1	20.5	9.7	-0.2
COc1ccc(C(=O)OCC(=O)c2ccccc2)cc1S(=O)(=O)N1CCOCC1	+	0.4	-9.7	2.3	7.3	1.0	-0.5
COc1ccc(OC)c(C(c2c(O)nc(SC)[nH]c2=O)c2c(O)nc(SC)[nH]c2=O)c1	17.4	0.2	0.5	-3.2	27.4	10.5	x
CCCN(C(=O)c1cc(S(=O)(=O)N2CCCCCC2)ccc1OC)C1CCS(=O)(=O)C1 (stereo unspecified)	1.3	x	29.8	x	x	9.1	x
O=C(Nc1ncccn1)c1ccc(C(F)(F)F)cc1	437.7*	-1.8	16.8	-1.4	27.6	3.0	-0.9
CC(=O)Nc1cccc2c1C(=O)N(c1ccccc1C)C2=O	518.3*	-4.8	-17.7	-1.1	-12.2	-5.3	-0.6
CCOC(=O)C(NC(=O)c1ccccc1)=C1CCCCC1	47.2	-2.6	13.0	-2.7	-9.0	26.0	x
O=C(Nc1ccc2c(c1)CCCN2C(=O)c1ccco1)c1cc([N+](=O)[O-])ccc1Cl	219.3	x	7.1	x	x	11.8	x
CN1N=C(C(=O)N2CCCC(N3CCN(c4ccc(F)cc4)CC3)C2)CCC1=O (stereo unspecified)	7.0	-1.8	-26.6	-2.4	-0.8	12.3	x
CC1(C)NC(=O)N(CC(=O)O)C1=O	573.8*	-5.5	-0.5	-5.0	-4.2	3.5	0.3
O=C(CNS(=O)(=O)c1c(Cl)cccc1Cl)N1CCCCCC1	-18.6	-2.2	21.2	-5.3	-7.0	6.7	x
Cc1nc2ccc(S(=O)(=O)c3ccc4nc(C)[nH]c4c3)cc2[nH]1	-1.1	1.8	-17.1	-1.8	19.2	14.1	x
c1ccc(CNc2ccc3ccccc3n2)nc1	364.7*	5.5	6.4	-0.6	2.6	8.0	-1.6
CCOC(=O)C1CCCN(C(=O)C(=O)c2cn(CC(=O)N3CCOCC3)c3ccccc23)C1 (stereo unspecified)	4.6	-2.4	-0.7	-0.6	-0.4	0.9	x
Cc1c(C)c2c(OCC(=O)NCC(C)C)cc3c(c2oc1=O)CCC(C)(C)O3	-19.5	-0.8	13.0	-5.0	1.2	15.1	x
CCOc1ccc(N2C(=O)CCC2=O)cc1	-9.3	-3.1	-14.4	-1.9	x	-2.8	x
Cc1ccc(C)c(NC(=S)NC(=O)c2cncc(Br)c2)c1	571.4*	x	5.7	x	x	33.1	-0.3
COc1ccc(C2C(C(=O)Nc3cc(OC)c(OC)c(OC)c3)c3ccccc3C(=O)N2C)cc1 (stereo unspecified)	465.2*	-2.1	1.5	-0.7	12.5	15.5	0.0

Screening results: PubChem BioAssay, several laboratories
